Measurements as given in paper PMC4832855 (Cancer Science, 2016).

Columns and labels:
[1] = tested on: patients with advanced solid tumors; assay: Phase I first-in-human study: safety, tolerability, DLT, MTD; assay type: in vivo
Procedure, shortened: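 Open-label 3+3 dose-escalation/de-escalation; oral once-daily dosing under overnight fasting for 28 days, 1-week observation, then continuous; AEs graded by CTCAE v3.0 with attribution; DLTs included grade 3 fasting hyperglycemia, grade 3 non-fasting hyperglycemia >4 h, grade 4 hyperglycemia, grade ≥2 cardiac toxicity, other grade ≥3 non-hematologic events, grade 4 neutropenia >7 days, grade 4 thrombocytopenia.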

[2] = tested on: non‐human primate, rodent; details: ref Kyowa Hakko Kirin Co., Tokyo, unpublished data; cited from earlier work

Structure (SMILES): Cc1ccsc1C(=O)Nc1cc(CN2CCN(C(=O)CO)CC2)ccc1/C=C/c1n[nH]c2ccccc12 [KW‐2450]
- Mucosal inflammation, treatment‐related, Grade 3 ([1]; 37.5 mg/day (n = 7)): 0 (0.0) No. of patients (%)
- Nausea, treatment‐related, Grade 1–2 ([1]; 37.5 mg/day (n = 7)): 2 (28.6) No. of patients (%)
- Nausea, treatment‐related, Grade 3 ([1]; 37.5 mg/day (n = 7)): 0 (0.0) No. of patients (%)
- Pain, treatment‐related, Grade 1–2 ([1]; 37.5 mg/day (n = 7)): 0 (0.0) No. of patients (%)
- Pain, treatment‐related, Grade 3 ([1]; 37.5 mg/day (n = 7)): 0 (0.0) No. of patients (%)
- Rash, treatment‐related, Grade 1–2 ([1]; 37.5 mg/day (n = 7)): 1 (14.3) No. of patients (%)
- Rash, treatment‐related, Grade 3 ([1]; 37.5 mg/day (n = 7)): 1 (14.3) No. of patients (%)
- Vomiting, treatment‐related, Grade 1–2 ([1]; 37.5 mg/day (n = 7)): 1 (14.3) No. of patients (%)
- Vomiting, treatment‐related, Grade 3 ([1]; 37.5 mg/day (n = 7)): 0 (0.0) No. of patients (%)
- Patients with dose‐limiting toxicity ([1]; 37.5 mg/day, one of seven patients, grade 3 rash): 14.3%
- Anorexia, treatment‐related, Grade 1–2 ([1]; 50 mg/day (n = 6)): 0 (0.0) No. of patients (%)
- Anorexia, treatment‐related, Grade 3 ([1]; 50 mg/day (n = 6)): 0 (0.0) No. of patients (%)
- Constipation, treatment‐related, Grade 1–2 ([1]; 50 mg/day (n = 6)): 1 (16.7) No. of patients (%)
- Constipation, treatment‐related, Grade 3 ([1]; 50 mg/day (n = 6)): 0 (0.0) No. of patients (%)
- Decreased appetite, treatment‐related, Grade 1–2 ([1]; 50 mg/day (n = 6)): 3 (50.0) No. of patients (%)
- Decreased appetite, treatment‐related, Grade 3 ([1]; 50 mg/day (n = 6)): 0 (0.0) No. of patients (%)
- Diarrhea, treatment‐related, Grade 1–2 ([1]; 50 mg/day (n = 6)): 2 (33.3) No. of patients (%)
- Diarrhea, treatment‐related, Grade 3 ([1]; 50 mg/day (n = 6)): 0 (0.0) No. of patients (%)
- Dizziness, treatment‐related, Grade 1–2 ([1]; 50 mg/day (n = 6)): 2 (33.3) No. of patients (%)
- Dizziness, treatment‐related, Grade 3 ([1]; 50 mg/day (n = 6)): 0 (0.0) No. of patients (%)
- Fatigue, treatment‐related, Grade 1–2 ([1]; 50 mg/day (n = 6)): 4 (66.7) No. of patients (%)
- Fatigue, treatment‐related, Grade 3 ([1]; 50 mg/day (n = 6)): 0 (0.0) No. of patients (%)
- Hyperglycemia, treatment‐related, Grade 1–2 ([1]; 50 mg/day (n = 6)): 2 (33.3) No. of patients (%)
- Hyperglycemia, treatment‐related, Grade 3 ([1]; 50 mg/day (n = 6)): 2 (33.3) No. of patients (%)
- Mucosal inflammation, treatment‐related, Grade 1–2 ([1]; 50 mg/day (n = 6)): 1 (16.7) No. of patients (%)
- Mucosal inflammation, treatment‐related, Grade 3 ([1]; 50 mg/day (n = 6)): 0 (0.0) No. of patients (%)
- Nausea, treatment‐related, Grade 1–2 ([1]; 50 mg/day (n = 6)): 4 (66.7) No. of patients (%)
- Nausea, treatment‐related, Grade 3 ([1]; 50 mg/day (n = 6)): 0 (0.0) No. of patients (%)
- Pain, treatment‐related, Grade 1–2 ([1]; 50 mg/day (n = 6)): 2 (33.3) No. of patients (%)
- Pain, treatment‐related, Grade 3 ([1]; 50 mg/day (n = 6)): 0 (0.0) No. of patients (%)
- Rash, treatment‐related, Grade 1–2 ([1]; 50 mg/day (n = 6)): 0 (0.0) No. of patients (%)
- Rash, treatment‐related, Grade 3 ([1]; 50 mg/day (n = 6)): 0 (0.0) No. of patients (%)
- Vomiting, treatment‐related, Grade 1–2 ([1]; 50 mg/day (n = 6)): 1 (16.7) No. of patients (%)
- Vomiting, treatment‐related, Grade 3 ([1]; 50 mg/day (n = 6)): 0 (0.0) No. of patients (%)
- Patients with dose‐limiting toxicity ([1]; 50 mg/day, two of six patients, grade 3 non‐fasting hyperglycemia): 33.3%
- Anorexia, treatment‐related, Grade 1–2 ([1]; Total (n = 13)): 2 (15.4) No. of patients (%)
- Anorexia, treatment‐related, Grade 3 ([1]; Total (n = 13)): 0 (0.0) No. of patients (%)
- Constipation, treatment‐related, Grade 1–2 ([1]; Total (n = 13)): 2 (15.4) No. of patients (%)
- Constipation, treatment‐related, Grade 3 ([1]; Total (n = 13)): 0 (0.0) No. of patients (%)
- Decreased appetite, treatment‐related, Grade 1–2 ([1]; Total (n = 13)): 3 (23.1) No. of patients (%)
- Decreased appetite, treatment‐related, Grade 3 ([1]; Total (n = 13)): 0 (0.0) No. of patients (%)
- Diarrhea, treatment‐related, Grade 1–2 ([1]; Total (n = 13)): 2 (15.4) No. of patients (%)
- Diarrhea, treatment‐related, Grade 3 ([1]; Total (n = 13)): 0 (0.0) No. of patients (%)
- Dizziness, treatment‐related, Grade 1–2 ([1]; Total (n = 13)): 3 (23.1) No. of patients (%)
- Dizziness, treatment‐related, Grade 3 ([1]; Total (n = 13)): 0 (0.0) No. of patients (%)
- Fatigue, treatment‐related, Grade 1–2 ([1]; Total (n = 13)): 8 (61.5) No. of patients (%)
- Fatigue, treatment‐related, Grade 3 ([1]; Total (n = 13)): 0 (0.0) No. of patients (%)
- Hyperglycemia, treatment‐related, Grade 1–2 ([1]; Total (n = 13)): 3 (23.1) No. of patients (%)
- Hyperglycemia, treatment‐related, Grade 3 ([1]; Total (n = 13)): 2 (15.4) No. of patients (%)
- Mucosal inflammation, treatment‐related, Grade 1–2 ([1]; Total (n = 13)): 2 (15.4) No. of patients (%)
- Mucosal inflammation, treatment‐related, Grade 3 ([1]; Total (n = 13)): 0 (0.0) No. of patients (%)
- Nausea, treatment‐related, Grade 1–2 ([1]; Total (n = 13)): 6 (46.2) No. of patients (%)
- Nausea, treatment‐related, Grade 3 ([1]; Total (n = 13)): 0 (0.0) No. of patients (%)
- Pain, treatment‐related, Grade 1–2 ([1]; Total (n = 13)): 2 (15.4) No. of patients (%)
- Pain, treatment‐related, Grade 3 ([1]; Total (n = 13)): 0 (0.0) No. of patients (%)
- Vomiting, treatment‐related, Grade 1–2 ([1]; Total (n = 13)): 2 (15.4) No. of patients (%)
- Vomiting, treatment‐related, Grade 3 ([1]; Total (n = 13)): 0 (0.0) No. of patients (%)
- Maximum tolerated dose (MTD) ([1]; once daily orally, continuous): 37.5 mg
- Recommended phase II dose (RP2D) ([1]; oral, once daily): 37.5 mg/day
- Hyperglycemia at pharmacologically active (lower) doses [2]: hyperglycemia induced
